This is an account of results in ChEMBL document CHEMBL1133750, “X-Ray structure of cytotoxic trans-[PtCl(2)(dimethylamine)(isopropylamine)]: interstrand cross-link efficiency, DNA sequence specificity, and inhibition of the B-Z transition” (J Med Chem, 2000).

The nature of experiment [1]: Ratio of the amount of platinum bound per nucleotide to ri (0.05). In a few lines:
(§1)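 Linear pBR322 DNA (20 μg/mL) in 10 mM NaClO₄ incubated at 37 °C with Pt compound at input Pt/nucleotide ratio ri of 0.01–0.20; 24 h for the rb/ri series, aliquots at various times for kinetics. Unbound drug removed by ethanol/0.3 M sodium acetate (pH 4.8) precipitation of DNA; Pt bound per nucleotide (rb) measured by TXRF; rb/ri given as percent; mean ± SD.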

A short description of experiment [2]: Ratio of the amount of platinum bound per nucleotide to ri (0.10). In a few lines:
as §1

Experiment [3] in a line: Ratio of the amount of platinum bound per nucleotide to ri (0.20). Put shortly: as §1
The nature of experiment [4]: Ratio of the amount of platinum bound per nucleotide to ri (0.01). In a few lines:
as §1

Experiment [5] in a line: Ratio of the amount of platinum bound per nucleotide to ri (0.15). Put shortly: as §1

“Trans-[PtCl2(dimethylamine)isopropylamine)] (tdmaipa)”: the Ratio in experiment [1] is 82%; in experiment [2], 76%; in experiment [3], 68%; in experiment [4], 85%; in experiment [5] it was 70%.
Regarding CISPLATIN, the Ratio is 95% in experiment [1]; 90% in experiment [2]; 75% in experiment [3]; 97% in experiment [4]; 80% in experiment [5].
